Measurements reported in ChEMBL document CHEMBL2331357, “Bioassay-guided isolation of proanthocyanidins with antiangiogenic activities” (J Nat Prod, 2013).
Active and inactive are the calls of the source. The rule behind the calls is not given here.

Tests used:
[1] = biological target: T1, Placenta growth factor (Homo sapiens, UniProt P49763); test: Binding affinity to recombinant PIGF1 (unknown origin) measured for 60 seconds by surface plasmon resonance assay
T1 sequence (P49763 whole entry): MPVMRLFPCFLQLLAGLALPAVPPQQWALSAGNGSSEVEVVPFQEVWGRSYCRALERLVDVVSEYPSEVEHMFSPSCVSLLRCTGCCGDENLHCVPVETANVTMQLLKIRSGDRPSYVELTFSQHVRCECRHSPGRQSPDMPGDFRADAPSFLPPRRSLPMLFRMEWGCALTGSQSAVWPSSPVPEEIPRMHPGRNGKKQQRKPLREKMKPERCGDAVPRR
How it was run: (§1)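 Biacore CM5 chip; proteins (100 μg/mL in 10 mM NaOAc, pH 5.0) amine-coupled to 8−12 kRU alongside BSA and unmodified reference surfaces. Compounds from 4 mM DMSO stocks diluted 1:200 in PBS (10 mM NaH2PO4, 150 mM NaCl, pH 7.4; final DMSO 0.5%), 2-fold six-point series typically 0.025−1 μM, triplicate aliquots with buffer blanks. Association and dissociation recorded; thermodynamic KD derived.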

[2] = biological target: T2, Vascular endothelial growth factor A, long form (Homo sapiens, UniProt P15692); test: Binding affinity to recombinant VEGFA (unknown origin) measured for 60 seconds by surface plasmon resonance assay; how it was run: as §1
T2 sequence (P15692 whole entry): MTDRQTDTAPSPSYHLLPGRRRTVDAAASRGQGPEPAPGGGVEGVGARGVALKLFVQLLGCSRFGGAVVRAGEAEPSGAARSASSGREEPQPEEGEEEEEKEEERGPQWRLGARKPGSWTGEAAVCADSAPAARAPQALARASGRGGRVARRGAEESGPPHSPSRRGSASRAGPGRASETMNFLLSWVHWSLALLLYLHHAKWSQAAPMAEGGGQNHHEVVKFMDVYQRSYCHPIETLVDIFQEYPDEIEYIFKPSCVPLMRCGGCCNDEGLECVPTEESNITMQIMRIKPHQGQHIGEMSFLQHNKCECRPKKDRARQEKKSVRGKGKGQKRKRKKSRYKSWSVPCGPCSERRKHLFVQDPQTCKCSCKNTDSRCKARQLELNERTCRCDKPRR

[3] = species on record: Gallus gallus; test: Antiangiogenic activity in chicken embryo chorioallantoic membrane model assessed as reduction of capillary formation at 2 ug/egg after 4 days; assay type: functional, tissue-based
How it was run: (§2)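 Fertilized chicken eggs incubated at 37 °C, humidified, turned several times; after 4 days a 1 cm2 window opened on the broad side. Test material applied per egg; controls received albumen (100 μL/egg); retinoic acid 2 μg/egg as positive control; at least five eggs per dose. Eggs reincubated two days, then vessels photographed under microscope; branch points compared with albumen controls; mean ± SD of three experiments, Student's t-test.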

[4] = species on record: Gallus gallus; test: Antiangiogenic activity in chicken embryo chorioallantoic membrane model assessed as inhibition of blood vessels growth at 2 ug/egg after 4 days; assay type: functional, tissue-based; how it was run: as §2
[5] = test system: Jurkat; test: Cytotoxicity against human Jurkat cells after 24 to 72 hrs by MTT assay; assay type: cell-based
How it was run: (§3)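 Cells kept in DMEM with 10% FBS, 2 mM L-glutamine, penicillin/streptomycin, 37 °C, 5% CO2, subcultured every two days. Seeded at 1 × 10^4 cells/well and grown without or with various compound concentrations; cell number quantified by MTT conversion at 24, 48 and 72 h. IC50 from at least two independent experiments in triplicate.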

[6] = test system: MCF7; test: Cytotoxicity against human MCF7 cells after 24 to 72 hrs by MTT assay; assay type: cell-based; how it was run: as §3
[7] = species on record: Gallus gallus; test: Antiangiogenic activity in chicken embryo chorioallantoic membrane model assessed as reduction of size of blood vessels at 10 ug/egg after 4 days; assay type: functional, tissue-based; how it was run: as §2
[8] = biological target: T3, Vascular endothelial growth factor receptor 1 (Homo sapiens, UniProt P17948); test: Inhibition of recombinant VEGF-A/VEGFR-1 (unknown origin) interaction after 1 hr by ELISA
T3 sequence (P17948 whole entry): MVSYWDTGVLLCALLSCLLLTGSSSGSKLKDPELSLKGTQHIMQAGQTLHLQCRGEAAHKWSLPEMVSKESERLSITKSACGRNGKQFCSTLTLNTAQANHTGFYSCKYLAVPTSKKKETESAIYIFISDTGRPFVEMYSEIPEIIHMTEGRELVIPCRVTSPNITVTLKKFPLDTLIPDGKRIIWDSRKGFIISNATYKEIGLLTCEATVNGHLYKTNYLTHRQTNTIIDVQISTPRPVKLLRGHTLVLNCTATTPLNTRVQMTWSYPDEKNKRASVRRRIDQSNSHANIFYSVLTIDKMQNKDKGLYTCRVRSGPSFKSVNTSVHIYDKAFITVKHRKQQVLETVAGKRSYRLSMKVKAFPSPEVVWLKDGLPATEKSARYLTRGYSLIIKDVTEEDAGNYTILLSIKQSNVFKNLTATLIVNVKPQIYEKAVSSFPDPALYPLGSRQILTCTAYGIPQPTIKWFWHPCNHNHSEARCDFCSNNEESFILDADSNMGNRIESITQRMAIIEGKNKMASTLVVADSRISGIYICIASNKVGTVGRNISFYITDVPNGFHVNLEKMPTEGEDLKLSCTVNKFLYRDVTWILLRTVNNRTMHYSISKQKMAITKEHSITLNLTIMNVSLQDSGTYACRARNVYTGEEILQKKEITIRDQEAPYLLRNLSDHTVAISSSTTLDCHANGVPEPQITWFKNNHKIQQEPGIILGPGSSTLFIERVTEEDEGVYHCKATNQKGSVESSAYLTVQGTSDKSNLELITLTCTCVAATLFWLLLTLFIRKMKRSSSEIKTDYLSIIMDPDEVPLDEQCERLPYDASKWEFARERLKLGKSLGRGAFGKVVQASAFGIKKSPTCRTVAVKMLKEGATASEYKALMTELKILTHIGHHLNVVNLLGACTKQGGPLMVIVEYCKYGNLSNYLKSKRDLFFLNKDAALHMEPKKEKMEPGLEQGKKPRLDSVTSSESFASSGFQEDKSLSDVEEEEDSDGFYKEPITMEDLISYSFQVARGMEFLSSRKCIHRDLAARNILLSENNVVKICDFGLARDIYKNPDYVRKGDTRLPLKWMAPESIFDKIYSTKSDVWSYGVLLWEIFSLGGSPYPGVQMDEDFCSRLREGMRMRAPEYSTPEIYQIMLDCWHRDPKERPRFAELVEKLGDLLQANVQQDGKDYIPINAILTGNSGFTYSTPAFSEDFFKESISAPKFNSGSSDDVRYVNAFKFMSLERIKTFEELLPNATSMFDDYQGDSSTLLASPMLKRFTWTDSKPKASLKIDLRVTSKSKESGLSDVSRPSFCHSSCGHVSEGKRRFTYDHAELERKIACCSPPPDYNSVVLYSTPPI
How it was run: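 Competitive ELISA: Fc/VEGFR-1 coated at 0.5 μg/mL for 16 h at RT, blocked 3 h with 1% BSA. PlGF-1 (5 ng/mL) or VEGF-A (10 ng/mL) in PBS with 0.1% BSA, 5 mM EDTA, 0.004% Tween 20 added with DMSO-dissolved compound, 1 h 37 °C then 1 h RT. Biotinylated anti-ligand antibody, avidin–biotin-HRP, o-phenylenediamine/H2O2 detection at 490 nm; triplicate points, repeated twice.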

[9] = biological target: T3, Vascular endothelial growth factor receptor 1; test: Inhibition of recombinant PlGF-1/VEGFR-1 (unknown origin) interaction after 1 hr by ELISA
[10] = species on record: Gallus gallus; test: Antiangiogenic activity in chicken embryo chorioallantoic membrane model assessed as reduction of junction of blood vessels at 10 ug/egg after 4 days; assay type: functional, tissue-based; how it was run: as §2
[11] = species on record: Gallus gallus; test: Antiangiogenic activity in chicken embryo chorioallantoic membrane model assessed as inhibition of blood vessels growth at 10 ug/egg after 4 days; assay type: functional, tissue-based; how it was run: as §2
[12] = Antiangiogenic activity in chicken embryo chorioallantoic membrane model assessed as inhibition of blood vessels growth after 4 days; assay type: functional, tissue-based, Gallus gallus; how it was run: as §2
[13] = species on record: Gallus gallus; test: Antiangiogenic activity in chicken embryo chorioallantoic membrane model assessed as reduction of length of blood vessels at 10 ug/egg after 4 days; assay type: functional, tissue-based; how it was run: as §2
[14] = species on record: Gallus gallus; test: Antiangiogenic activity in chicken embryo chorioallantoic membrane model assessed as reduction of number of blood vessels at 10 ug/egg after 4 days; assay type: functional, tissue-based; how it was run: as §2

Kd ([1]; read-out: Kd) | Kd ([2]; read-out: Kd) | Compound | IC50 [5] | IC50 [6] | further results
0.0082 µM | 0.0165 µM | O=c1cc(-c2ccc(O)c(-c3c(O)cc(O)c4c(=O)cc(-c5ccc(O)cc5)oc34)c2)oc2cc(O)cc(O)c12 [AMENTOFLAVONE] |  |  | 
 |  | CC1=C(/C=C/C(C)=C/C=C/C(C)=C/C(=O)O)C(C)(C)CCC1 |  |  | Activity [3]: Active; growth inhibition (GI) [4]: 75.5%
0.394 µM | 0.476 µM | Oc1cc(O)c2c(c1)O[C@@]1(c3ccc(O)c(O)c3)Oc3cc(O)c4c(c3[C@@H]2[C@H]1O)O[C@H](c1ccc(O)c(O)c1)[C@@H](O)C4 [PROANTHOCYANIDIN A1] | > 70 µM | > 70 µM | 
 |  | Oc1cc(O)c2c(c1)O[C@@]1(c3ccc(O)c(O)c3)Oc3cc(O)c4c(c3[C@@H]2[C@H]1O)O[C@H](c1ccc(O)c(O)c1)[C@H](O)C4 [PROANTHOCYANIDIN A2] | > 70 µM | > 70 µM | Kd [1]: Not Active; Kd [2]: Not Active
0.011 µM | 0.016 µM | Oc1ccc([C@@H]2C[C@@H](c3c(O)cc(O)c4c3O[C@H](c3ccc(O)cc3)[C@@H](O)C4)c3c(O)cc(O)cc3O2)cc1 | > 70 µM | > 70 µM | Activity [7]: Active; IC50 [8]: 50 µM; IC50 [9]: 15 µM; Activity [10]: Active; growth inhibition (GI) [11]: 56.2%; IC50 [12]: 9.79 µg; Activity [13]: Active; Activity [14]: Active
0.023 µM | 0.048 µM | Oc1ccc([C@H]2Oc3c(c(O)cc4c3[C@H]3c5c(O)cc(O)cc5O[C@@](c5ccc(O)c(O)c5)(O4)[C@@H]3O)C[C@@H]2O)cc1 [GERANIN B] | > 70 µM | > 70 µM | IC50 [8]: 65 µM
 |  | Oc1ccc([C@@H]2C[C@@H](c3c(O)cc(O)c4c3O[C@H](c3ccc(O)cc3)[C@H](O)C4)c3c(O)cc(O)cc3O2)cc1 | > 70 µM | > 70 µM | Kd [1]: Not Active; Kd [2]: Not Active
